# RORA act: activates the human nuclear receptor RORA. P35398. CHO-K1 Gal4-RORA LBD luciferase reporter, luminescence; percent increase over mock-subtracted basal signal. activation, % at 10 µM. 65,000 compounds, 1.5% hits. AID 560;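 active = activation above the mean of all tested compounds plus 3 SD, cut at about 49% in these data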;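 note: 0% = DMSO-treated RORA cells and 100% = added signal equal to DMSO minus mock-transfected cells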
# ROCK2 blocker: blocks human Rho kinase 2 activity; O75116; purified ROCK2, Kinase-Glo ATP depletion luminescence; inhibition, % at 6 µM; 60,000 compounds, 0.35% hits;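 active = inhibition above the screen-wide mean inhibition plus 3 SD, cut at about 18% in these data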;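 note: plate controls were DMSO wells for no effect and Y-27632 control wells after no-enzyme background subtraction for full effect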
# JNK3 blocker: inhibitors of human JNK3 kinase | P53779 | purified JNK3 kinase activity, HTS | inhibition, % at 8 µM | 60,000 compounds, 0.61% hits | AID 746; in the data active = inhibition above about 17%;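 note: 0% = DMSO and 100% = reference inhibitor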
# Target sequence (P53779 whole entry, looked up): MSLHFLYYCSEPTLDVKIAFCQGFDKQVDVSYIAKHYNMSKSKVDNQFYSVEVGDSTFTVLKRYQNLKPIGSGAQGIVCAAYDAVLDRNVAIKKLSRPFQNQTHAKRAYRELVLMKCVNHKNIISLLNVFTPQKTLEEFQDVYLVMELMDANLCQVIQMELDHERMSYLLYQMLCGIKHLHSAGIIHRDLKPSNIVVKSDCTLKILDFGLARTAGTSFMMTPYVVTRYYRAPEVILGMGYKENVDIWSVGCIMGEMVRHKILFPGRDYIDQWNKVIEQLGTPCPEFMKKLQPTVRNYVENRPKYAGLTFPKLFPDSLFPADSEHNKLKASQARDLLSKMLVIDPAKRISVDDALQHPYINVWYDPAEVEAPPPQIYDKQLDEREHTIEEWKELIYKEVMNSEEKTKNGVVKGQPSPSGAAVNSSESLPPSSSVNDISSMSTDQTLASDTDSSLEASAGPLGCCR
# SF1 activator: activates the human nuclear receptor SF-1. activation, % at 10 µM. AID 522. 65,000 compounds, 1.9% hits. CHO-K1 Gal4-SF-1 LBD luciferase reporter; % increase over DMSO SF-1-specific signal;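 active = activation above the mean activation of all tested compounds plus 3 SD, cut at about 50% in these data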
#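 Assay system: CHO-K1 cells co-transfected with Gal4 DBD–human SF-1 LBD, 5xGal4 luciferase reporter / Input: 4,000 cells per well / Incubation: 20 h compound exposure at 37 °C after 1 h cell settling / Detection: SteadyLite luciferase luminescence / Control set: DMSO negative control and −SF1 background wells / Replication: one test per compound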
# PKA inh: blocks human protein kinase A activity. P17612. PKA Kemptide phosphorylation, Kinase-Glo ATP luminescence. inhibition, % at 6 µM. 65,000 compounds, 0.1% hits;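 active = inhibition above the screen-wide mean inhibition plus 3 SD, cut at about 21% in these data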
# WNV NS2B-NS3 inh: WNV NS2B-NS3 proteinase inhibition; P06935; WNV NS2B-NS3 protease, fluorogenic substrate Ex360/Em465; hits give low values; z-score (test concentration not listed); 65,000 compounds, 0.18% hits; AID 577; in the data active = z-score below about -3
# * hit, by the source's call; nt = no result given. Compounds with a hit are over-represented: about 3.4% of the library has one in this group of screens.
SMILES,RORA act,ROCK2 blocker,JNK3 blocker,SF1 activator,PKA inh,WNV NS2B-NS3 inh
Nn1c(SCC(=O)Nc2ccccc2)nnc1-c1cccnc1,13.9,1.0,2.5,0.8,0.7,-1.5
CC1=CC(=C2C(=O)c3ccccc3C2=O)C=C(C)O1,57.3*,1.9,10.5,41.5,3.6,-0.43
COc1ccc2c(Cl)c(C(=O)NC3CCS(=O)(=O)C3)sc2c1 (stereo not given),35.4,nt,nt,49.5*,4.6,1.41
OCCn1c(-c2ccc3c(c2)OCO3)csc1=Nc1ccccc1,45.8,7.7,3.7,50.6*,9.1,-0.95
CC(C)N1C(=O)CCC1C(=O)NCCc1ccccc1 (stereo not given),-16.4,6.4,-4.6,5.6,7.8,-0.48
O=c1c2ccccc2nc(-c2ccco2)n1CCCn1ccnc1,-0.1,12.5,17.5*,-15.8,2.1,-0.44
Fc1ccc(Cc2nnc(-c3cccs3)o2)cc1,63.4*,3.1,1.4,35.9,7.7,0.65
COC(=O)c1ccc(Oc2cc(C)nc(SC)n2)cc1,57.6*,8.6,-4.1,70.8*,7.6,0.91
COc1ccc(CNc2ccc(-c3ccc(OC)cc3)nn2)cc1,40.0,4.2,-2.0,80.3*,8.4,1.28
CCOc1ccc(NC(=O)c2ccco2)cc1,8.2,-3.5,3.5,-16.9,5.8,-0.08
O=C(NCc1ccccc1)c1noc2c1CCCC2,37.4,4.0,1.6,11.9,13.9,-0.58
O=C(Nc1ccc2nc(-c3ccco3)[nH]c2c1)c1ccco1,38.1,nt,nt,6.5,0.8,-1.2
Cc1ccc(S(=O)(=O)Nc2nonc2C)cc1,-5.7,-3.2,1.3,0.0,-4.3,1.38
CS(=O)(=O)N1CCN(c2ccccc2NC(=O)Cc2ccccc2)CC1,5.3,6.3,17.5*,-0.8,11.3,-1.17
O=C(CSc1nnc(-c2cccs2)o1)N1CCOCC1,1.4,2.1,0.6,4.6,5.3,-0.76
CCOC(=O)c1cnn(-c2ccccn2)c1N,53.0*,10.3,5.3,34.9,-3.0,-0.25
Cc1nc2cc(NC(=O)NCCC3=CCCCC3)ccc2o1,72.8*,4.8,1.0,46.4,7.0,0.77
Cc1cc2c(c(Sc3ccccc3)n1)C(=O)OC2,-15.5,1.8,-0.2,-8.7,2.7,-1.11
COc1ccc(-c2nnc(N)s2)cc1,50.0*,2.3,-2.9,7.4,7.9,1.47
CNc1nc2sc3c(c2c(=O)n1C)CC(C)(C)SC3,32.9,-1.1,0.5,2.7,8.6,-7.01*
O=C(CCn1nnc(-c2cccs2)n1)NCc1ccccc1Cl,0.9,2.9,1.2,-11.4,3.0,-0.78
CCN1CCN(CNC(=O)c2cnccn2)CC1,15.6,2.3,6.0,1.3,8.4,-4.83*
O=C(O)CCCC(=O)N1CCN(C(c2ccccc2)c2ccccc2)CC1,9.0,-7.8,-0.1,-2.7,5.7,1.59
CN1CCN(/C=N/c2sc3c(c2C#N)CCCCC3)CC1,33.5,10.0,-0.2,54.5*,3.2,0.33
COc1ccc(C2C(C(C)=O)=C(O)C(=O)N2c2nccs2)cc1OC (stereo not given),-12.8,-11.1,5.1,-6.6,1.3,-0.29
SMILES,RORA act,ROCK2 blocker,JNK3 blocker,SF1 activator,PKA inh,WNV NS2B-NS3 inh
CCOC(=O)Cn1nnnc1CN(Cc1ccccc1)Cc1cc2cc(CC)ccc2[nH]c1=O,58.2*,1.2,2.7,19.5,-3.7,0.68
CCOC(=O)CSc1nc2ccccc2c(=O)n1NC(=O)c1ccccc1,1.6,5.2,-0.9,56.0*,9.7,-0.88
O=c1oc2ccccc2n1CCCOc1ccccc1,49.3*,2.1,0.5,57.4*,0.7,0.84
COc1ccc(-n2cnc3cc(NCc4cccs4)ccc32)cc1,44.3,-0.2,1.1,27.4,4.0,-1.45
O=C(c1cc(-c2ccc(Cl)c(Cl)c2)on1)N1CCCC1,59.9*,-11.4,-5.3,45.6,-2.7,0.47
CCOC(=O)CN(C(=O)CSc1nnc(COc2ccc(OC)cc2)n1C)c1ccccc1,-16.3,4.5,-0.2,17.8,12.2,-0.64
Clc1ccccc1-c1nc(-c2ccccc2)n[nH]1,60.9*,-4.7,5.7,18.3,-5.7,1.97
COc1ccc(CNC(=O)c2noc3c2CCCC3)cc1,54.8*,2.8,-1.2,42.0,8.8,1.39
COc1ccc(CNC(=O)NC2CCCCC2)cc1,3.6,-2.6,-2.2,50.0*,6.2,2.69
CC(OC(=O)c1cccs1)C(=O)NCC1CCCO1 (stereo not given),9.0,3.7,-0.6,6.1,9.9,0.12
CCOc1ccc2nc(NC(=O)C(CC)Sc3nc(C)cc(=O)[nH]3)sc2c1 (stereo not given),51.8*,4.1,-4.0,22.8,4.8,-0.49
COc1ccccc1NC(=O)COc1ccc(CO)cc1Cl,15.7,0.0,18.6*,-8.8,6.5,2.31
c1ccc(-c2nnc(CSc3nnc(-c4cccs4)o3)o2)cc1,14.3,2.4,-2.3,6.3,8.7,1.4
CSc1ccc(/C=N/n2nnnc2N)cc1,51.3*,7.3,-5.0,25.2,3.3,1.83
CCC1Oc2nc(SC)nnc2-c2ccccc2N1C(=O)c1ccccc1 (stereo not given),54.0*,1.4,0.3,49.7*,1.1,-0.48
COCCN1C(=O)c2oc3cc(C)c(C)cc3c(=O)c2C1c1ccc(O)cc1 (stereo not given),-15.2,4.5,-6.0,-2.9,11.7,0.05
O=C(Nc1nc(-c2ccccc2)cs1)c1cccs1,56.6*,5.5,3.6,18.3,9.2,-0.17
COc1ccc(S(=O)(=O)n2nc(OC(=O)c3ccc(C)cc3)cc2N)cc1,23.4,2.1,-12.6,5.0,11.4,-0.72
COc1cccc(OC)c1C(=O)Nc1ccc2c(c1)OCCO2,-2.3,5.1,-0.8,-2.5,4.5,0.34
O=C(OCC(=O)c1c[nH]c2ccccc12)c1ccco1,7.9,6.0,-2.2,26.4,13.8,-0.57
CCC(=O)N1CCN(CCN=Cc2c(O)n(C3CCCCC3)c(=O)n(C3CCCCC3)c2=O)CC1,0.2,1.5,-14.2,9.8,-3.3,-0.42
COC(=O)CC(=O)CSc1nc2c(cc1C#N)CCCCC2,39.5,4.3,-0.5,78.0*,-1.4,-0.3
O=C(NCc1cccs1)C1CC(=O)N(c2ccccc2)C1 (stereo not given),-7.4,15.7,10.3,-3.9,10.9,-0.43
Cc1onc(-c2ccccc2Cl)c1C(=O)OCC(=O)N1CCCc2ccccc21,-7.2,4.0,5.2,-4.0,9.0,1.12
COC(=O)c1ccc(NC(=O)Cn2nnc3ccccc32)cc1,42.2,-1.0,5.8,75.6*,-7.0,-0.99
CC(C)OCCCNc1ncnc2c1cnn2-c1ccccc1,-26.9,-11.1,1.1,25.8,1.2,0.52
COc1cc2cc(C(c3nnnn3C3CCCCC3)N(C)C3CCCCC3)c(=O)[nH]c2cc1OC (stereo not given),1.5,5.2,-2.8,-9.2,10.0,0.78
O=C(CSc1ncn[nH]1)Nc1ccccc1C(=O)O,-7.7,5.5,-1.6,1.3,-6.0,-1.4
CC(=O)C1=C(O)C(=O)N(c2cccc(C(=O)O)c2)C1c1ccc(F)cc1 (stereo not given),7.7,5.4,2.2,-2.1,2.9,-0.4

# Source: PubChem (several laboratories)
